Test results published in PubChem BioAssay AID1885 (Broad Institute, 2009).
Hit rate of the full screen: of about 300,000 compounds, about 4,400 (1.5%) were called active.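 The calls were made as follows: active = mean inhibition across valid replicates above about 55% (limit read from the data); inconclusive = mean below that limit but half or more replicates reach it; inactive = mean below it, under half of replicates reach it.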 What follows is part of a selection rich in actives, with near analogues and random picks from the rest.

Assay: inhibitors of intracellular T. cruzi growth, primary screen, luminescence, NIH3T3 host cells (AID 1885);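 also: signal also drops with host cell toxicity which is not excluded here; 0% = plate median of DMSO wells and 100% = zero luminescence signal; higher percent means less beta-gal luminescence so fewer parasites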
Conditions: T. cruzi beta-gal in NIH3T3, luminescence, 90 h; hits give high values; concentration not given here
Procedure, shortened: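 Assay system: NIH/3T3 host cells with β-galactosidase reporter T. cruzi; input: 5,000 host fibroblasts per well; compound: single 50 nL compound addition per well in DMSO; timing: ≥90 h infection period, 3 h prior cell attachment; measured by: GalScreen β-gal luminescence, detergent lysis, 60 min; evaluation: percent inhibition of parasite-derived β-gal signal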

Structure (SMILES) | inhibition
CCc1ccc(N2CC(C(=O)Nc3ccc(S(=O)(=O)Nc4nccs4)cc3)CC2=O)cc1 (stereo unspecified) | -8.72% (inactive)
CCOc1ccc(CCNC(=O)C(CC)n2nc(C)n3c(cc4sccc43)c2=O)cc1OCC (stereo unspecified) | 59.3% (active)
O=c1[nH]c(CN2CCOCC2)nc2cc(Cl)ccc12 | -13.1% (inactive)
COc1ccc(-c2oc(/N=C/N3CCCC3)c(C#N)c2-c2ccc(OC)cc2)cc1 | 57.6% (active)
CNC(=S)N/N=C/c1ccc(N2CCOCC2)s1 | 57.6% (active)
COc1ccc(CCNC(=O)CN2C(=O)COc3ccc(S(=O)(=O)N4CCCC4)cc32)cc1OC | -4.6% (inactive)
Oc1ccc(CN2CCN(c3ncccn3)CC2)cc1 | -5.02% (inactive)
O=C(COc1ccc(Br)cc1F)NC1CCN(Cc2ccccc2)CC1 | 38.4% (inactive)
S=C(Nc1cccc(Br)c1)N1CCn2cccc2C1c1cccnc1 (stereo unspecified) | 72.8% (active)
CCCCCC(=O)N1CCN(S(=O)(=O)c2ccc3c(c2)OCCCO3)CC1 | -5.19% (inactive)
CN(c1ccccc1)S(=O)(=O)c1cccc(C(=O)NNC(=O)c2ccncc2)c1 | 5.43% (inactive)
CN1CCN(/N=C/c2ccc(-c3ccc([N+](=O)[O-])cc3)o2)CC1 | 59.9% (active)
COc1ccc(-c2noc(COc3ccc(Cl)c(C)c3)n2)cc1 | -9.09% (inactive)
O=C(CNC(=O)c1ccccc1Br)NCCSc1ccc(Br)cc1 | -2.64% (inactive)
COc1ccc(NC(=O)CN(C)C(=O)c2ccc(NC3CC3)c([N+](=O)[O-])c2)cc1 | -6.67% (inactive)
O=C(/C=C/Sc1ncn[nH]1)c1ccc(Cl)cc1 | 56.1% (active)
CCCOc1ccc(C(=O)NCCc2ccccc2)cc1 | 9.57% (inactive)
CCOC(=O)C[C@H]1c2ccc(C(F)(F)F)cc2S(=O)(=O)N1c1ccccc1 | -7.83% (inactive)
Cc1[nH]nc(-c2ccc(OCc3cnn(-c4ccccc4)c3)cc2O)c1Oc1ccc(Cl)cc1 | 57.6% (active)
O=C(CNS(=O)(=O)c1ccccc1)N1CCN(C(=O)c2ccco2)CC1 | -1.99% (inactive)
COc1cccc(NC(=O)CN(C)C(=O)CSC(=S)N2CCCC2)c1 | -6.94% (inactive)
COc1cc(-c2cc(C(=O)OCC(=O)Nc3ccc4c(c3)OCO4)c3ccccc3n2)cc(OC)c1OC | 5.72% (inactive)
CCN(CC)C(=O)CSC1c2ccccc2C(=O)N1c1ccccc1 (stereo unspecified) | -17.2% (inactive)

Structure (SMILES) | inhibition
CSc1nccc(NC(=O)c2ccc(C(C)(C)C)cc2)n1 | -6.33% (inactive)
Oc1ccc(/C=N/Nc2nc(-c3ccccc3F)nc3ccccc23)c(O)c1 | -4.73% (inactive)
Cc1ccc(CN(Cc2cccnc2)C(=S)Nc2cccc(Cl)c2C)cc1 | 3% (inactive)
Oc1ccc(/C=N/NC2=NCCCCC2)c(O)c1 | -40.4% (inactive)
CN(C)c1nc(Nc2ccc(Cl)c(Cl)c2)nc(N(C)C)n1 | 9.61% (inactive)
Cn1c(=O)n(C)c2cc(NS(=O)(=O)c3ccc(F)cc3)ccc21 | 2.2% (inactive)
Cc1ccc(C2CC(c3cccc(Br)c3)n3nc(N)nc3N2)cc1 (stereo unspecified) | 14.7% (inactive)
Cc1ccc(C)c(N2CCN(C(=O)CCCCCn3c(=S)[nH]c4ccc(N5CCOCC5)cc4c3=O)CC2)c1 | 56.8% (active)
COc1nc(N=C(N)N)nc2c(C)cccc12 | 44.2% (inactive)
Cc1occc1C(=O)NNC(=S)NCC(C)C | -18.5% (inactive)
Cc1ccc(C(=O)NC(=S)NCc2cccnc2)cc1 | 14.1% (inactive)
CC(C)Cc1nc(N2CCOCC2)c(C#N)c2c1CCC2 | 9.81% (inactive)
Cc1cccnc1NC(=O)c1cccc(S(=O)(=O)N2CCN(c3ccc(F)cc3)CC2)c1 | 13.5% (inactive)
COc1ccc(C2=NN(C(=O)c3cccnc3)C(c3ccccc3)C2)cc1 (stereo unspecified) | 3.02% (inactive)
COc1ccc(CN2CCCC(C(=O)c3ccc(Cl)cc3)C2)cc1Cn1cncn1 (stereo unspecified) | 67.8% (active)
COc1ccc(NC(=O)CCNC(=O)Cn2cnc3sc4c(c3c2=O)CCCC4)cc1OC | -2.4% (inactive)
O=C(COC(=O)c1ncc(Cl)c(Cl)c1Cl)NC1CCS(=O)(=O)C1 (stereo unspecified) | -20.7% (inactive)
Cc1cccc(NC(=O)Nc2cccc(Oc3c(F)c(F)c(F)c(F)c3F)c2)c1 | 68.5% (active)
CC(C)c1nc(N2CCOCC2)c(C#N)c2c1COC(C)(C)C2 | 12.5% (inactive)
Cc1ccc(-c2noc(CSc3nnc(-c4ccncc4)n3-c3ccc(F)cc3)n2)cc1 | 9.52% (inactive)
COc1ccc(C(=O)NCC2CCCN2S(=O)(=O)c2cccs2)cc1OC (stereo unspecified) | -3.88% (inactive)
O=C(CNC(=O)c1cccnc1)N/N=C/c1cccnc1 | -1.7% (inactive)
CC[C@@]12C(=O)N(c3ccccc3)C(=O)N1[C@H](c1ccc(Br)cc1)[C@@H]1C(=O)N(C(C)(C)C)C(=O)[C@@H]12 | 1.35% (inactive)

Structure (SMILES) | inhibition
COc1ccc(CNc2cc(C)cc(C)c2)cc1OC | -0.404% (inactive)
COc1ccc(C(=O)NCC(c2ccco2)N2CCc3ccccc32)cc1OC (stereo unspecified) | 5.94% (inactive)
Nc1scc[n+]1Cc1cccc2cccnc12 | -1.61% (inactive)
Cc1cccc(Nc2nc(-c3ccccc3)cs2)n1 | 18.7% (inactive)
CCOC(=O)COc1ccc([N+](=O)[O-])cc1 | -3.58% (inactive)
CCOc1ccc(NC(=O)COc2ccc(C(=O)N3CCC(C(N)=O)CC3)cc2OC)cc1 | -10.5% (inactive)
N#CCc1c(C#N)c(N)nc(N2CCCC2)c1C#N | 8.26% (inactive)
CCN(Cc1ccccc1)S(=O)(=O)c1cc2c3c(c1)CCN3C(=O)CC2 | -1.06% (inactive)
CCC(C(=O)NCc1ccc(OC)cc1)n1nc(C)n2c(cc3occc32)c1=O (stereo unspecified) | -2.81% (inactive)
O=S(=O)(O)Oc1c[nH]c2ccccc12 | -8.75% (inactive)
CS(=O)(=O)N(CC(=O)N1CCc2ccccc2C1)c1ccc(Br)cc1 | 17.3% (inactive)
O=C(CCC1CCCN(Cc2ccc(O)c(Cl)c2)C1)NCc1ccccc1F (stereo unspecified) | 65.4% (active)
CC(Oc1ccccc1[N+](=O)[O-])C(=O)N/N=C/c1ccoc1 (stereo unspecified) | -8.31% (inactive)
CS(=O)(=O)c1ccc2nc(NC(=O)c3ccc(N4CCCC4=O)cc3)sc2c1 | 0.975% (inactive)
Nc1nc(Sc2ncccc2[N+](=O)[O-])n[nH]1 | -19.9% (inactive)
CC1(c2ccccc2)CC(C)(C)N(C(=O)c2cc([N+](=O)[O-])cc([N+](=O)[O-])c2)c2ccccc21 (stereo unspecified) | 62.7% (active)
CCCn1c(C2CCCN2c2nc(-c3ccc(OC)cc3)cs2)nc2ccccc21 (stereo unspecified) | -7.75% (inactive)
CCOC(=O)c1cnc(-c2ccccc2)nc1Oc1ccc(C)cc1 | 7.98% (inactive)
O=C(Cc1nc2ccccc2[nH]c1=O)c1ccc(Cl)cc1 | 0.565% (inactive)
COC(=O)C1=C(C)Nc2ncnn2C1c1ccco1 (stereo unspecified) | -1.94% (inactive)
O=C(NN1CCOCC1)c1cccc(F)c1 | -3.38% (inactive)
COc1ccc(C2CC(c3ccc(C)cc3)Nc3nc(N)nn32)cc1 (stereo unspecified) | 61.3% (active)
Cc1cc(/C=N/NC(=O)c2cccnc2)c(C)n1CC(C)C | -5.46% (inactive)

Structure (SMILES) | inhibition
O=C(NCCC1=CCCCC1)c1ccc(Cl)c([N+](=O)[O-])c1 | -28% (inactive)
Cc1cc(C)c(S(=O)(=O)N2CCCC2CNC(=O)c2ccc3c(c2)OCO3)c(C)c1 (stereo unspecified) | -2.11% (inactive)
CCOC(=O)N1CCC(N2Cc3cccc(C(=O)Nc4c(C)cccc4CC)c3C2=O)CC1 | 22% (inactive)
CSc1cccc(NC(=S)N(Cc2ccccc2)Cc2ccccn2)c1 | 2.49% (inactive)
CCCCCCCNC(=O)C1(CC2CC(c3cccc(Br)c3)=NO2)CCN(C(=O)c2cc(OCC)c(OCC)c(OCC)c2)CC1 (stereo unspecified) | 28.4% (inactive)
CCN(CC)CCN(C(=O)c1ccc(S(=O)(=O)N2CCOCC2)cc1)c1nc2cc3c(cc2s1)OCCO3 | 50.5% (inactive)
O=C(CSc1cccc2cccnc12)N/N=C/c1cccnc1 | 64.7% (active)
CC(C)(C)[C@H]1C=C(C(=O)NCc2ccccc2)O[C@@H](OCc2ccc(CO)cc2)C1 | 7.55% (inactive)
Cc1cc(C(=O)CCl)c(C)n1CC1COc2ccccc2O1 (stereo unspecified) | 60.4% (active)
Cc1ccc(N2CC(C(=O)Nc3cc(Cl)ccc3-n3cncn3)CC2=O)cc1 (stereo unspecified) | -5.75% (inactive)
COc1ccc(C(=O)NC(=S)N2CCCCC2c2cccnc2)cc1OC (stereo unspecified) | 57.2% (active)
COc1ccc(C(C)NC(=O)C2CCCC2)cc1 (stereo unspecified) | -4.14% (inactive)
Cc1ccc(S(=O)(=O)NCCC(=O)NC2CCN(Cc3ccccc3)CC2)cc1 | 38% (inactive)
O=C(NCCCN1CCOCC1)c1ccc([N+](=O)[O-])cc1[N+](=O)[O-] | 64.7% (active)
O=C(Cn1cnc2cc([N+](=O)[O-])ccc2c1=O)NC(=O)NCc1ccccc1 | 62.3% (active)
COc1ccc(NC(=O)N2CCCC(C(=O)Nc3ccccc3OC)C2)cc1 (stereo unspecified) | -10.9% (inactive)
O=C(NCCC1CCCCN1S(=O)(=O)c1ccc(F)cc1)C(=O)NC1CC1 (stereo unspecified) | -6.12% (inactive)
Oc1ccc2ccccc2c1N=Nc1nccs1 | 71.1% (active)
O=S(=O)(ON(c1ccccc1)S(=O)(=O)c1ccccc1)c1ccccc1 | -3.86% (inactive)
O=C(Nc1ccccc1Cl)N1CCN(c2ccc3nncn3n2)CC1 | -2.95% (inactive)
CCCc1cc(=O)[nH]c(SCC(=O)c2c(N)n(CC(C)C)c(=O)n(C)c2=O)n1 | -8.24% (inactive)
N#Cc1ccc(-c2ccc(Cl)cc2)nc1Oc1ccc(F)cc1 | 14.3% (inactive)
